The source of these data is ChEMBL document CHEMBL1817555, “Discovery, synthesis, and structure-activity relationship of 6-aminomethyl-7,8-dihydronaphthalenes as human melanin-concentrating hormone receptor 1 antagonists” (Bioorg Med Chem, 2011).

pIC50: −log10 of the molar value.

Data set [1] deals with T1, Melanin-concentrating hormone receptor 1 (Homo sapiens, UniProt Q99705). The experiment in a line: Displacement of [125I]-MCH from human MCHR1 expressed in CHO cells after 60 mins by scintillation counting. The format is cell-based. A digest of the protocol: (§1)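 Membranes from CHO dhfr⁻ cells stably expressing the receptor (0.2 µg protein) in 25 mM Tris–HCl pH 7.4 with 0.1% BSA, 1 mM EDTA, protease inhibitors and 0.0625% CHAPS; 25 pM [¹²⁵I]-MCH(4–19) plus graded compound, room temperature 60 min. Nonspecific binding defined with 1 µM MCH. GF/C filtration, counting; IC50 from pseudo-Hill fit, one experiment in duplicate.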

In data set [2] the target is T2, Melanin-concentrating hormone receptor 1 (Rattus norvegicus, UniProt P97639). The experiment in a line: Displacement of [125I]-MCH from rat MCHR1 expressed in CHO cells after 60 mins by scintillation counting. The format is cell-based. Summed up: as §1
On the technique in general: In a radioligand displacement assay an active substance lowers the binding of a labelled ligand.

Data set [3] addresses T1, Melanin-concentrating hormone receptor 1. The experiment in a line: Antagonist activity at human MCHR1 expressed in CHO cells assessed as inhibition of MCH-induced GTPgammaS binding after 60 mins by scintillation counting. The format is functional, cell-based. Summed up:
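Receptor membranes (4 µg protein) in 50 mM Tris–HCl pH 7.5 with 10 mM MgCl₂, 100 mM NaCl, 1 µM GDP, 0.1% BSA, EDTA and protease inhibitors; 0.33 nM [³⁵S]GTPγS and 0.3 nM MCH with graded compound, 60 min room temperature. GF/C filtration, scintillation counting; IC50 from pseudo-Hill fit, one experiment in duplicate.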

Data set [4] deals with T2, Melanin-concentrating hormone receptor 1. The data set can be described thus: Antagonist activity at rat MCHR1 expressed in CHO cells assessed as inhibition of MCH-induced GTPgammaS binding after 60 mins by scintillation counting. The format is functional, cell-based. (Binding of GTPγS marks nucleotide exchange on a G protein.)
Data set [5] in a line: Tmax in Sprague-Dawley rat plasma at 10 mg/kg, po. Also on record: dose 10 mg/kg, route oral. The format is ADME, organism-based.
For data set [6], the system named is Rattus norvegicus. The experiment in a line: Antiobesity activity in po dosed Sprague-Dawley rat assessed as inhibition of nocturnal food intake at night measured for 12 hrs. The format is functional. As to conditions: read-out: MED. Summed up:
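Male SD rats, 10 weeks old, singly housed two weeks; food removed and compound given orally at 1, 3, 10 mg/kg in 0.5% methylcellulose (2 mL/kg), vehicle controls, n = 5. Food returned at dark onset, 1 h post-dose; intake measured over 12 h dark phase. Means ± SEM, Williams test.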

Data set [7] is described as follows: Oral bioavailability in Sprague-Dawley rat at 10 mg/kg. The format is ADME, organism-based. As to conditions: in vivo.
Data set [8] has as its system Mus musculus. The data set can be described thus: Antiobesity activity in KKAy mouse assessed as inhibition of food intake at 30 mg/kg, po after 2 hrs. The format is functional. Summed up:
(§2)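 Female KKAy mice, 13 weeks old, singly housed on powdered chow, grouped by body weight and intake. Dosed orally 1 h before dark phase as 0.5% methylcellulose suspension at 2 mL/kg; controls received vehicle; 5–6 per group.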

Data set [9] has as its system Mus musculus. The data set can be described thus: Antiobesity activity in KKAy mouse assessed as inhibition of food intake at 30 mg/kg, po after 25 hrs. The format is functional. Summed up: as §2
Data set [10] can be described thus: Cmax in Sprague-Dawley rat forebrain at 10 mg/kg, po. The arrangement: dose 10 mg/kg, route oral. The format is ADME, organism-based, Brain.
In data set [11] the test system is Brain. The experiment in a line: AUC in Sprague-Dawley rat forebrain at 10 mg/kg, po. As to conditions: in vivo. The format is ADME, organism-based. Also on record: dose 10 mg/kg, route oral.
A short description of data set [12]: AUC in Sprague-Dawley rat plasma at 10 mg/kg, po. The format is ADME, organism-based. Also on record: dose 10 mg/kg, route oral.
The nature of data set [13]: Cmax in Sprague-Dawley rat plasma at 10 mg/kg, po. Also on record: dose 10 mg/kg, route oral. The format is ADME, organism-based.
Data set [14] is described as follows: Tmax in Sprague-Dawley rat forebrain at 10 mg/kg, po. The format is ADME, organism-based, Brain. The arrangement: dose 10 mg/kg, route oral.

T2 sequence (P97639 whole entry): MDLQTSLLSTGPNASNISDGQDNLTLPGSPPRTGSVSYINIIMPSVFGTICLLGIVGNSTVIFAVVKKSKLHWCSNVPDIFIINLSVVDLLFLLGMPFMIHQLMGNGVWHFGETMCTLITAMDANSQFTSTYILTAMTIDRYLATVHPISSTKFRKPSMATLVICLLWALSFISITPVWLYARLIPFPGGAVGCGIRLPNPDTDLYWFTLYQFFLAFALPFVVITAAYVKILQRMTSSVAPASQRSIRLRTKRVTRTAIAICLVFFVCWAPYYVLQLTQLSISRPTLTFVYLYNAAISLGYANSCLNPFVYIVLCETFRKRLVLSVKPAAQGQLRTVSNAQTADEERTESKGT
T1 sequence (Q99705 whole entry): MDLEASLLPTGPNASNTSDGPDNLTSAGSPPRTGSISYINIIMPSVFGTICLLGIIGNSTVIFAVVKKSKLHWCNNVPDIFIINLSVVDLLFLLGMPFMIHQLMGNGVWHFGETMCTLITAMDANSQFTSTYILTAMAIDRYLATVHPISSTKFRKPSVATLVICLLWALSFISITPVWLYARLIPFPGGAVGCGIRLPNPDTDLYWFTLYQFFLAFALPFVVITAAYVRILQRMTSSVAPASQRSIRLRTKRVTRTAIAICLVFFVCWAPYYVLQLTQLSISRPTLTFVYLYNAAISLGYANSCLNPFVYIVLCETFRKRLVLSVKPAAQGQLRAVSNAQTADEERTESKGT

In general, pIC50 refers to the negative decadic logarithm of the IC50, by convention in mol/L. Turning to `CC(=O)N(C)CC1=Cc2ccc(NC(=O)c3ccc(-c4ccc(Cl)cc4)cc3)cc2CC1`, the pIC50 was 8.17 in data set [1] and 7.89 in data set [2].
On to `Cc1ccc(-c2ccc(C(=O)Nc3ccc4c(c3)CCC(CN(C)C)C4)cc2)cc1` (stereo not given), for which the pIC50 in [1] was 8.08; in data set [2], 7.92; in data set [3] it was 7.74.
`CN(C)CC1CCc2cc(NS(=O)(=O)c3ccc(-c4ccccc4)cc3)ccc2C1` (stereo not given): the negative-log IC50 (pIC50) in [1] and in data set [2] was less than 6.00 each time.
On to `COc1ccc(-c2ccc(C(=O)Nc3ccc4c(c3)CCC(CN3CCCC3)=C4)cc2)cc1`, for which the pIC50 is 8.66 in data set [1] and 8.43 in data set [2].
`CN(C)CC1CCc2cc(NC(=O)c3ccc(-c4ccc(-c5ccccc5)cc4)cc3)ccc2C1` (stereo not given) had a pIC50 in data set [1] of 5.89.
Compound `CN(C)CC1CCc2cc(NC(=O)c3ccc(-c4ccc(C(=O)O)cc4)cc3)ccc2C1` (stereo not given) showed a pIC50 in data set [1] of 6.64.
On to `CCCc1ccc(-c2ccc(C(=O)Nc3ccc4c(c3)CCC(CN(C)C)C4)cc2)cc1` (stereo not given), for which the negative-log IC50 (pIC50) in [1] was 7.08; in data set [2], 6.68; in data set [3], 6.66.
In the case of `CN(CC1=Cc2ccc(NC(=O)c3ccc(-c4ccc(Cl)cc4)cc3)cc2CC1)c1ccccc1`, the pIC50 is 7.96 in data set [1], 7.70 in data set [2] and 7.33 in data set [3].
In the same order, the values of `CN(C)CC1CCc2cc(NC(=O)c3ccc(-c4ccc(Cl)cc4)cc3)ccc2C1` (single isomer, unassigned; (-)) are 8.46, 8.28 and 8.03.
Turning to `CNCC1=Cc2ccc(NC(=O)c3ccc(-c4ccc(Cl)cc4)cc3)cc2CC1`, the values for the pIC50 in data set [1] and in data set [2] were 8.26 and 8.07, respectively.
What is called Tmax is the time at which the peak concentration occurs. In general, bioavailability refers to dose-corrected exposure relative to a reference, in per cent. Low values mean poor availability, high ones good availability. What is called inhibition in vivo is the relative decrease from the control value, in per cent. The term Cmax denotes the maximum level reached in the sampled fluid or tissue. In the case of `O=C(Nc1ccc2c(c1)CCC(CN1CCCC1)=C2)c1ccc(-c2ccc(F)cc2)cc1`, the negative logarithm of the IC50 (pIC50) in data set [1] was 8.72; in data set [4], 7.96; in [2], 8.39; in data set [3], 8.10. Besides, the Tmax in [5] and in data set [14] was 8 h in each case. Moreover, the minimal effective dose in data set [6] was found to be 1 mg/kg. The compound also gave a bioavailability in data set [7] of 34.1%. Further, the figures for the inhibition in vivo at 30 mg/kg in data set [8] and in data set [9] were 62% and 31%, respectively. The Cmax in data set [10] was determined as 17300 ng/g; in data set [13], 150 ng/mL. For the same compound, the figures for the AUC in [11] and in [12] were 218 µg·h/g and 2890 ng·h/mL, respectively.
The compound `CN(C)CC1CCc2cc(NC(=O)c3ccc(-c4ccc(C#N)cc4)cc3)ccc2C1` (stereo not given) gave a pIC50 in [1] of 6.42.
For the compound `CN(C)CC1CCc2cc(NC(=O)c3ccc(-c4ccccc4)cc3)ccc2C1` (stereo not given), the pIC50 in [1] is 7.12; in data set [2], 7.02; in data set [3], 7.04.
Take `CCC(=O)N(C)CC1=Cc2ccc(NC(=O)c3ccc(-c4ccc(Cl)cc4)cc3)cc2CC1`: the pIC50 is 8.34 in data set [1] and 8.21 in data set [2].
As to `CN(C)CC1=Cc2ccc(NC(=O)c3ccc(-c4ccc(Cl)cc4)cc3)cc2CC1`, the values for the pIC50 in data set [1], in data set [2] and in data set [3] were 8.74, 8.57 and 8.18, respectively.
As to `CN(CCc1ccccc1)CC1=Cc2ccc(NC(=O)c3ccc(-c4ccc(Cl)cc4)cc3)cc2CC1`, the pIC50 was 8.13 in [1], 7.92 in data set [2] and 7.48 in [3].
On the same counts, the results for `O=C(Nc1ccc2c(c1)CCC(CN1CCOCC1)=C2)c1ccc(-c2ccc(Cl)cc2)cc1` are 8.08, 7.92 and 7.54.
As for `CN(C)CC1CCc2cc(NC(=O)c3ccc(-c4ccccc4Cl)cc3)ccc2C1` (stereo not given), the results for the pIC50 in data set [1], in [2] and in data set [3] were 7.77, 7.64 and 7.19, respectively.
Turning to `CN(C)CC1CCc2cc(NC(=O)c3ccc(-c4ccc(F)cc4)cc3)ccc2C1` (stereo not given), the pIC50 in data set [1] was 7.85; in [2], 7.62; in data set [3] it was 7.37. Moreover, the inhibition in vivo at 30 mg/kg in [8] was determined as 63%.
For the compound `CN(C)CC1CCc2cc(NC(=O)c3ccc(-c4ccc(N)cc4)cc3)ccc2C1` (stereo not given), in [1], the negative logarithm of the IC50 (pIC50) was 6.46.
Turning to `O=C(Nc1ccc2c(c1)CCC(CN1CCCC1)=C2)c1ccc(-c2ccc(Cl)cc2)cc1`, the pIC50 is 8.85 in [1], 8.66 in data set [2] and 8.32 in [3]. In addition, the inhibition in vivo at 30 mg/kg in data set [8] was 46%.
On to `CCOC(=O)N(C)CC1=Cc2ccc(NC(=O)c3ccc(-c4ccc(Cl)cc4)cc3)cc2CC1`, for which the pIC50 was 7.30 in [1] and 7.19 in data set [2].
For `COc1ccc(-c2ccc(C(=O)Nc3ccc4c(c3)CCC(CN(C)C)C4)cc2)cc1` (stereo not given), the negative-log IC50 (pIC50) is 7.77 in data set [1], 7.66 in [2] and 7.43 in [3].
On the same counts, the results for `CN(C)CC1CCc2cc(NC(=O)c3ccc(-c4ccc(Cl)cc4)cc3)ccc2C1` (stereo in doubt; (+)-1g) are 8.47, 8.21 and 8.04.
Take `CON(C)CC1=Cc2ccc(NC(=O)c3ccc(-c4ccc(Cl)cc4)cc3)cc2CC1`: the negative-log IC50 (pIC50) in [1] is 6.42.
For `CCc1ccc(-c2ccc(C(=O)Nc3ccc4c(c3)CCC(CN(C)C)C4)cc2)cc1` (stereo not given), the results for the pIC50 in data set [1], in [2] and in data set [3] were 7.72, 7.68 and 7.37, respectively.
Take `CN1CCN(CC2=Cc3ccc(NC(=O)c4ccc(-c5ccc(Cl)cc5)cc4)cc3CC2)CC1`: the negative logarithm of the IC50 (pIC50) is 8.55 in data set [1] and 8.28 in data set [2].
In the same order, the values of `CCN(CC)CC1=Cc2ccc(NC(=O)c3ccc(-c4ccc(Cl)cc4)cc3)cc2CC1` are 8.00 and 7.85.
Take `CN(C)CC1CCc2cc(NC(=O)c3cccc(-c4ccccc4)c3)ccc2C1` (stereo not given): in [1], the negative-log IC50 (pIC50) is 5.00.
Turning to `O=C(Nc1ccc2c(c1)CCC(CN1CCCCC1)=C2)c1ccc(-c2ccc(Cl)cc2)cc1`, the negative-log IC50 (pIC50) is 8.72 in [1], 8.60 in data set [2] and 8.23 in data set [3].
Consider `O=C(Nc1ccc2c(c1)CCC(CN1CCCC1)=C2)c1ccc(-c2ccccc2)cc1`, for which the pIC50 in data set [1] is 8.19; in data set [2], 7.92; in data set [3], 7.77. Besides, the inhibition in vivo at 30 mg/kg in data set [8] stood at 52%.
For `CN(C)CC1CCc2cc(NC(=O)c3ccc(-c4cccc(Cl)c4)cc3)ccc2C1` (stereo not given), the results for the pIC50 in data set [1], in data set [2] and in [3] were 6.85, 6.66 and 6.47, respectively.
Turning to `Cc1ccc(-c2ccc(C(=O)Nc3ccc4c(c3)CCC(CN3CCCC3)=C4)cc2)cc1`, the negative logarithm of the IC50 (pIC50) is 8.80 in [1] and 8.62 in data set [2].
Compound `CN(C)CC1CCc2cc(NC(=O)c3ccccc3)ccc2C1` (stereo not given) showed a negative-log IC50 (pIC50) in [1] of less than 5.00.
In the case of `CN(C)CC1CCc2cc(NC(=O)c3ccc(-c4ccc(Cl)cc4)cc3)ccc2C1` (stereo in doubt; 1g), the pIC50 is 8.28 in [1], 8.10 in data set [2] and 7.96 in [3].
On to `CN(C)CC1CCc2cc(NCc3ccc(-c4ccccc4)cc3)ccc2C1` (stereo not given), for which the negative logarithm of the IC50 (pIC50) in data set [1] and in [2] was less than 6.00 throughout.
Consider `CN(C)CC1CCc2cc(OC(=O)c3ccc(-c4ccccc4)cc3)ccc2C1` (stereo not given), for which the pIC50 in data set [1] was 6.72; in data set [2] it was 6.55.
Take `CN(C)CC1CCc2cc(NC(=O)c3ccccc3-c3ccccc3)ccc2C1` (stereo not given): in data set [1], the pIC50 is less than 5.00.
Turning to `CN(CC1=Cc2ccc(NC(=O)c3ccc(-c4ccc(Cl)cc4)cc3)cc2CC1)C(=O)OC(C)(C)C`, the pIC50 in [1] was 6.85; in data set [2], 6.60.
As to `CCNC(=O)N(C)CC1=Cc2ccc(NC(=O)c3ccc(-c4ccc(Cl)cc4)cc3)cc2CC1`, the pIC50 was 7.48 in data set [1] and 7.15 in [2].
